# Measured values from different studies.
# Target: Protein kinase C eta type (PRKCH, Homo sapiens, UniProt P24723)
Structure (SMILES),test,conditions,remaining binding [%]
C=CC(=O)N1CCC(C(=O)NCC(=O)N2CCN(c3nc(-c4cnc(N)nc4C(F)F)nc(N4CCOCC4)n3)CC2)CC1,"binding, competition with immobilised ligand",1 µM,100
CN(CCCC(F)(F)F)c1nccc(-c2cnn3ncccc23)n1,binding,1 µM,89
FC(F)(F)Oc1cccc(-c2cnc3ccc(-c4ccncc4)nn23)c1,"cell-free assay, competition with immobilised ligand",5 µM,91
O=C(c1ccc(Nc2ncc(Cl)c(-c3cc4ccccc4s3)n2)cc1)N1CCC(N2CCCC2)CC1,"binding, competition with immobilised ligand",1 µM,12
c1cnn2ncc(-c3ccnc(N4CCC45COC5)n3)c2c1,binding,1 µM,88
Cc1cnc(Nc2ccc(C(=O)N3CCC(N4CCCC4)CC3)cc2)nc1-c1cc2ccccc2s1,"binding, competition with immobilised ligand",1 µM,15
CCS(=O)(=O)c1cc2cc(C[C@@](O)(CC(C)(C)c3ccc(F)cc3C(N)=O)C(F)(F)F)[nH]c2cn1,"cell-free assay, competition with immobilised ligand",1 µM,100
c1cncc(-c2cccc(Nc3nccc(NC4CCCCC4)n3)c2)c1,"binding, competition with immobilised ligand",10 µM,73
O=C(c1ccc(Nc2ncc(Cl)c(-c3ccc(Cl)s3)n2)cc1)N1CCC(N2CCCC2)CC1,"binding, competition with immobilised ligand",1 µM,46
CN(C)CC#Cc1ccc(OCCCc2sc(N3CCc4cccc(C(=O)Nc5nc6ccccc6s5)c4C3)nc2C(=O)O)c(F)c1,"cell-free assay, competition with immobilised ligand",1 µM,74
N[C@@H]1CCN(c2nccc(-c3cnn4ncccc34)n2)C1,binding,1 µM,100
Cn1nc(C(=O)NCc2ccc(C(=O)O)cc2)cc1-c1ccc2[nH]ccc2c1,"cell-free assay, competition with immobilised ligand",0.1 µM,84
Nc1ncc2c(n1)-c1c([nH]c3ccc(C#CC4CC4)cc13)CCCC2,"binding, competition with immobilised ligand",1 µM,100
CN(C)c1ncnc(-c2ccc3nc(Nc4cc(CN5CCN(C(=O)CC(F)(F)F)CC5)ccn4)[nH]c3c2)c1Cl,"cell-free assay, competition with immobilised ligand",1 µM,100
CN(c1nccc(-c2cnn3ncccc23)n1)C1CC1,binding,1 µM,100
CCCOc1ccc([C@@H]2[C@@H](C(=O)O)[C@H](c3ccc4c(c3)OCO4)CN2CC(=O)Nc2c(CC)cccc2CC)cc1,"cell-free assay, competition with immobilised ligand",1 µM,100
CC1CCCN1c1nccc(-c2cnn3ncccc23)n1 (stereo not shown),binding,1 µM,100
COc1cnc(Nc2cccc(S(N)(=O)=O)c2)nc1N1CCN(c2ccccc2)CC1,"binding, competition with immobilised ligand",1 µM,100
COc1ccnn2ncc(-c3ccnc(N(C)C)n3)c12,binding,1 µM,92
O=C(NCC1CCOCC1)c1n[nH]cc1NC(=O)c1c(F)cccc1F,"binding, competition with immobilised ligand",1 µM,92
CN(C)c1ncc(F)c(-c2cnn3ncccc23)n1,binding,1 µM,100
C[C@@H]1CN(c2cc(-c3n[nH]c4ccc(OC5(C)CC5)cc34)ncn2)C[C@H](C)O1,"cell-free assay, competition with immobilised ligand",0.1 µM,92
